Measurements as given in ChEMBL document CHEMBL5550111, “Design, synthesis and biological evaluation of aryloxy thiophosphoramidate triesters of anticancer nucleoside analogues” (Bioorg Med Chem, 2024).

Legend:
[1] = tested on: HL-60; experiment: Cytotoxicity against human HL-60 cells assessed as maximum inhibition of cell viability upto 198 uM incubated for 72 hrs by MTS assay relative to control; assay type: functional; details: up to 198 µM
In short: (§1)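 Cells seeded at 0.5 to 100 × 10^3 per well the day before drug addition, then exposed to compound for 72 h. MTS added afterwards, with a further 4 h at 37 °C, and absorbance read. Tested in duplicate at 9 serial 3.16-fold dilutions, top concentration 198 μM. MI% is the maximum inhibition of viability across the tested range.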

[2] = tested on: HT-29; experiment: Cytotoxicity against human HT-29 cells assessed as maximum inhibition of cell viability upto 198 uM incubated for 72 hrs by MTS assay relative to control; assay type: functional; details: up to 198 µM; in short: as §1
[3] = tested on: K562; experiment: Cytotoxicity against human K562 cells assessed as maximum inhibition of cell viability upto 198 uM incubated for 72 hrs by MTS assay relative to control; assay type: functional; details: up to 198 µM; in short: as §1
[4] = tested on: MCF7; experiment: Cytotoxicity against human MCF7 cells assessed as inhibition of cell viability incubated for 72 hrs by MTS assay; assay type: functional, cell-based; details: MCF7, 72 h
[5] = tested on: HepG2; experiment: Cytotoxicity against human HepG2 cells assessed as inhibition of cell viability incubated for 72 hrs by MTS assay; assay type: functional, cell-based; details: HepG2, 72 h
In short: (§2)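 Cells seeded at 0.5 to 100 × 10^3 per well the day before treatment, then exposed for 72 h to 9 serial concentrations (3.16-fold dilutions, top 198 μM), in duplicate. MTS added for a final 4 h at 37 °C and absorbance read. IC50 is the concentration giving 50% loss of viability. MI% is the maximum inhibition over the tested range.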

[6] = tested on: MDA-MB-231; experiment: Cytotoxicity against human MDA-MB-231 cells assessed as inhibition of cell viability incubated for 72 hrs by MTS assay; assay type: functional, cell-based; details: MDA-MB-231, 72 h; in short: as §2
[7] = tested on: HepG2; experiment: Cytotoxicity against human HepG2 cells assessed as maximum inhibition of cell viability upto 198 uM incubated for 72 hrs by MTS assay relative to control; assay type: functional; details: up to 198 µM; in short: as §1
[8] = tested on: HL-60; experiment: Cytotoxicity against human HL-60 cells assessed as inhibition of cell viability incubated for 72 hrs by MTS assay; assay type: functional, cell-based; details: HL-60, 72 h; in short: as §2
[9] = tested on: CAKI-2; experiment: Cytotoxicity against human CAKI-2 cells assessed as inhibition of cell viability incubated for 72 hrs by MTS assay; assay type: functional, cell-based; details: CAKI-2, 72 h; in short: as §2
[10] = Cytotoxicity against human ACHN-luc2 cells assessed as inhibition of cell viability incubated for 72 hrs by MTS assay; assay type: functional, cell-based; details: ACHN-luc2, 72 h; in short: as §2
[11] = Cytotoxicity against human T24/83 cells assessed as inhibition of cell viability incubated for 72 hrs by MTS assay; assay type: functional, cell-based; details: T24/83, 72 h; in short: as §2
[12] = tested on: HT-29; experiment: Cytotoxicity against human HT-29 cells assessed as inhibition of cell viability incubated for 72 hrs by MTS assay; assay type: functional, cell-based; details: HT-29, 72 h; in short: as §2
[13] = tested on: PC-3; experiment: Cytotoxicity against human PC-3 cells assessed as maximum inhibition of cell viability upto 198 uM incubated for 72 hrs by MTS assay relative to control; assay type: functional; details: up to 198 µM; in short: as §1
[14] = tested on: COLO 205; experiment: Cytotoxicity against human COLO 205 cells assessed as maximum inhibition of cell viability upto 198 uM incubated for 72 hrs by MTS assay relative to control; assay type: functional; details: up to 198 µM; in short: as §1
[15] = Cytotoxicity against human ACHN-luc2 cells assessed as maximum inhibition of cell viability upto 198 uM incubated for 72 hrs by MTS assay relative to control; assay type: functional; details: up to 198 µM; in short: as §1
[16] = tested on: RL; experiment: Cytotoxicity against human RL cells assessed as maximum inhibition of cell viability upto 198 uM incubated for 72 hrs by MTS assay relative to control; assay type: functional; details: up to 198 µM; in short: as §1
[17] = tested on: MIA PaCa-2; experiment: Cytotoxicity against human MIA PaCa-2 cells assessed as maximum inhibition of cell viability upto 198 uM incubated for 72 hrs by MTS assay relative to control; assay type: functional; details: up to 198 µM; in short: as §1
[18] = tested on: RL; experiment: Cytotoxicity against human RL cells assessed as inhibition of cell viability incubated for 72 hrs by MTS assay; assay type: functional, cell-based; in short: as §2
[19] = tested on: KG-1; experiment: Cytotoxicity against human KG-1 cells assessed as maximum inhibition of cell viability upto 198 uM incubated for 72 hrs by MTS assay relative to control; assay type: functional; details: up to 198 µM; in short: as §1
[20] = tested on: A498; experiment: Cytotoxicity against human A498 cells assessed as maximum inhibition of cell viability upto 198 uM incubated for 72 hrs by MTS assay relative to control; assay type: functional; details: up to 198 µM; in short: as §1
[21] = tested on: COLO 205; experiment: Cytotoxicity against human COLO 205 cells assessed as inhibition of cell viability incubated for 72 hrs by MTS assay; assay type: functional, cell-based; details: COLO 205, 72 h; in short: as §2
[22] = tested on: PC-3; experiment: Cytotoxicity against human PC-3 cells assessed as inhibition of cell viability incubated for 72 hrs by MTS assay; assay type: functional, cell-based; details: PC-3, 72 h; in short: as §2
[23] = tested on: CAKI-2; experiment: Cytotoxicity against human CAKI-2 cells assessed as maximum inhibition of cell viability upto 198 uM incubated for 72 hrs by MTS assay relative to control; assay type: functional; details: up to 198 µM; in short: as §1
[24] = tested on: MDA-MB-231; experiment: Cytotoxicity against human MDA-MB-231 cells assessed as maximum inhibition of cell viability upto 198 uM incubated for 72 hrs by MTS assay relative to control; assay type: functional; details: up to 198 µM; in short: as §1
[25] = tested on: MOLT-4; experiment: Cytotoxicity against human MOLT-4 cells assessed as maximum inhibition of cell viability upto 198 uM incubated for 72 hrs by MTS assay relative to control; assay type: functional; details: up to 198 µM; in short: as §1
[26] = tested on: A498; experiment: Cytotoxicity against human A498 cells assessed as inhibition of cell viability incubated for 72 hrs by MTS assay; assay type: functional, cell-based; details: A498, 72 h; in short: as §2
[27] = Cytotoxicity against human T24/83 cells assessed as maximum inhibition of cell viability upto 198 uM incubated for 72 hrs by MTS assay relative to control; assay type: functional; details: up to 198 µM; in short: as §1
[28] = tested on: MCF7; experiment: Cytotoxicity against human MCF7 cells assessed as maximum inhibition of cell viability upto 198 uM incubated for 72 hrs by MTS assay relative to control; assay type: functional; details: up to 198 µM; in short: as §1
[29] = tested on: K562; experiment: Cytotoxicity against human K562 cells assessed as inhibition of cell viability incubated for 72 hrs by MTS assay; assay type: functional, cell-based; details: K562, 72 h; in short: as §2
[30] = tested on: 5637; experiment: Cytotoxicity against human 5637 cells assessed as maximum inhibition of cell viability upto 198 uM incubated for 72 hrs by MTS assay relative to control; assay type: functional; details: up to 198 µM; in short: as §1
[31] = tested on: KG-1; experiment: Cytotoxicity against human KG-1 cells assessed as inhibition of cell viability incubated for 72 hrs by MTS assay; assay type: functional, cell-based; details: KG-1, 72 h; in short: as §2
[32] = tested on: MIA PaCa-2; experiment: Cytotoxicity against human MIA PaCa-2 cells assessed as inhibition of cell viability incubated for 72 hrs by MTS assay; assay type: functional, cell-based; details: MIA PaCa-2, 72 h; in short: as §2
[33] = tested on: 5637; experiment: Cytotoxicity against human 5637 cells assessed as inhibition of cell viability incubated for 72 hrs by MTS assay; assay type: functional, cell-based; details: Homo sapiens, 5637, 72 h; in short: as §2
[34] = tested on: MOLT-4; experiment: Cytotoxicity against human MOLT-4 cells assessed as inhibition of cell viability incubated for 72 hrs by MTS assay; assay type: functional, cell-based; details: MOLT-4, 72 h; in short: as §2

Structure (SMILES) | Imax [1] | Imax [2] | Imax [3] | IC50 [4] | IC50 [5] | IC50 [6] | Imax [7] | IC50 [8] | IC50 [9] | IC50 [10] | IC50 [11] | IC50 [12] | Imax [13] | Imax [14] | Imax [15] | Imax [16] | Imax [17] | IC50 [18] | Imax [19] | Imax [20] | further results
Nc1ncnc2c1ncn2[C@@H]1O[C@H](CO)C[C@H]1O [CORDYCEPIN] | 57% | 90% | 70% | 45.9 µM | 77.2 µM | 78.6 µM | 71% | 145 µM | 94.2 µM | 77 µM | 99.1 µM | 26.3 µM | 70% | 24% | 14% | 4% | 87% | 135 µM | 92% | 18% | IC50 [21]: 108 µM; IC50 [22]: 85.3 µM; Imax [23]: 25%; Imax [24]: 59%; Imax [25]: 77%; IC50 [26]: 85.4 µM; Imax [27]: 96%; Imax [28]: 93%; IC50 [29]: 94.4 µM; Imax [30]: 44%; IC50 [31]: 89 µM; IC50 [32]: 76.8 µM; IC50 [33]: 71.6 µM; IC50 [34]: 85.3 µM
C[C@H](NP(=O)(OC[C@@H]1C[C@@H](O)[C@H](n2cnc3c(N)ncnc32)O1)Oc1ccccc1)C(=O)OCc1ccccc1 (stereo partly drawn) [FOSDESDENOSINE SIPALABENAMIDE] | 101% | 96% | 83% | 3.69 µM | 25.2 µM | 19.4 µM | 80% | 38.4 µM | 102 µM | 112 µM | 31.4 µM | 9.47 µM | 74% | 87% | 62% | 94% | 95% | 34.6 µM | 92% | 82% | IC50 [21]: 27.8 µM; IC50 [22]: 51.2 µM; Imax [23]: 78%; Imax [24]: 79%; Imax [25]: 96%; IC50 [26]: 58.1 µM; Imax [27]: 92%; Imax [28]: 90%; IC50 [29]: 10.3 µM; Imax [30]: 100%; IC50 [31]: 23.5 µM; IC50 [32]: 7.41 µM; IC50 [33]: 47.5 µM; IC50 [34]: 4.67 µM
